Results collected from several papers.
Each line is one published result; the experiments were not run side by side.
Effect on: cell growth or viability

Cc1ccc(S(=O)(=O)NNc2ccc([N+](=O)[O-])cc2[N+](=O)[O-])cc1 — viability (HEK293; MTT; 62.5 µg/mL): 82.7%
Nc1ccn([C@@H]2O[C@H](CO)[C@@H](O)C2(F)F)c(=O)n1 — viability (HEK293; MTT; 0.625 µg/mL; 24 h): 83.8%
CCOc1cc(C=NNC(N)=S)ccc1OC(=O)CN1C(=O)CSC1=O — viability (HEK293; MTT; 40 µg/mL; 24 h): > 70%
CCOC(=O)C1=C(CN2CCC[C@@H]2C(=O)Nc2cccc(B(O)O)c2)NC(c2nccs2)=N[C@H]1c1ccc(F)cc1Br — CC50 (HePAD38; CCK-8; 6 days): 18.4 µM
C#Cc1cc(F)c(-c2c(Cl)nc(-c3cccs3)nc2NCC2(C)N=N2)c(F)c1 — CC50 (HEK293; resazurin; 48 h): > 20 µM
CCOC(=O)c1cnc2c([N+](=O)[O-])cc(C(F)(F)F)cc2c1NCc1ccc(C(F)(F)F)cc1 — CC50 (HEK293; resazurin; 72 h): ~9 µM
CC(C)[C@@H](C)Nc1nc(-c2cccs2)nc(Cl)c1-c1c(F)cc([N+](=O)[O-])cc1F — CC50 (HEK293; resazurin; 48 h): 20.2 µM
CCOC(=O)C1=C(CN2CCC[C@@H]2C(=O)Nc2ccc(B(O)O)cc2)NC(c2nccs2)=N[C@H]1c1ccc(F)cc1Br — CC50 (HePAD38; CCK-8; 6 days): 26.5 µM
CC(C)(C)CNc1nc(-c2cccs2)nc(Cl)c1-c1c(F)cc(C#N)cc1F — CC50 (HEK293; resazurin; 48 h): > 50 µM
NC(=S)NN=Cc1ccc(OC(=O)CN2C(=O)CSC2=O)c(Cl)c1 — viability (HEK293; MTT; 50 µg/mL; 24 h): > 70%
